# Active and inactive are the calls of the source. The rule behind the calls is not given here.
# Tested on: RAW264.7
# Experiment: Antiinflammatory activity against LPS-stimulated mouse RAW264.7 cells assessed as reduction of iNOS level at 10 uM after 16 hrs by DC protein assay
# Assay type: functional
# Outline: (§1)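 RAW264.7 cells activated with E. coli LPS (0.01 µg/mL) for 16 h with or without test compound. Cells washed in ice-cold PBS, lysed, and centrifuged at 20000g, 30 min, 4 °C. Supernatant protein measured by DC assay (Lowry-modified); equal protein loaded for SDS-PAGE, transferred to PVDF, blocked, and probed 180 min with anti-iNOS or anti-COX-2 (1:1000). Levels reported relative to LPS-only control.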
row,Structure (SMILES),Activity
1,C=C1[C@@H](O)C[C@H]2C[C@]3(CO)CCC(C)(C)[C@@H]3[C@@]12O,inactive
2,C=C1[C@@H](O)C[C@H]2C[C@]3(C)CCC(C)(C)[C@@H]3[C@@]12O,1.2
3,C=C1C(=O)C[C@H]2C[C@]3(C)CCC(C)(C)[C@@H]3[C@@]12O,34.8
4,CC1(C)CC[C@@]2(C)C[C@@H]3CC(=O)C(CO)=C3[C@@H]12,inactive
5,C=C1[C@@H](OC(C)=O)C[C@H]2C[C@]3(C)CCC(C)(C)[C@@H]3[C@@]12O,54.4
6,C=C1[C@H]2[C@@H](C[C@@H]1O)C[C@]1(C)CCC(C)(C)[C@H]21,inactive
7,C=C1[C@@H](OC(C)=O)C[C@H]2C[C@]3(C)CCC(C)(C)[C@@H]3[C@@]12OC(C)=O,inactive
8,C=C1[C@H]2[C@@H](C[C@@H]1O)C[C@]1(C)CC[C@](C)(CO)[C@H]21,inactive
9,C=C1[C@H]2[C@@H](C[C@@H]1OC(C)=O)C[C@]1(C)CCC(C)(C)[C@H]21,inactive

# Tested on: RAW264.7
# Experiment: Antiinflammatory activity against LPS-stimulated mouse RAW264.7 cells assessed as reduction of COX2 level at 10 uM after 16 hrs by DC protein assay
# Assay type: functional
# Outline: as §1
row,Structure (SMILES),Activity
1,C=C1[C@@H](O)C[C@H]2C[C@]3(CO)CCC(C)(C)[C@@H]3[C@@]12O,inactive
2,C=C1[C@@H](O)C[C@H]2C[C@]3(C)CCC(C)(C)[C@@H]3[C@@]12O,24.8
3,C=C1C(=O)C[C@H]2C[C@]3(C)CCC(C)(C)[C@@H]3[C@@]12O,inactive
4,CC1(C)CC[C@@]2(C)C[C@@H]3CC(=O)C(CO)=C3[C@@H]12,inactive
5,C=C1[C@@H](OC(C)=O)C[C@H]2C[C@]3(C)CCC(C)(C)[C@@H]3[C@@]12O,62.9
6,C=C1[C@H]2[C@@H](C[C@@H]1O)C[C@]1(C)CCC(C)(C)[C@H]21,inactive
7,C=C1[C@@H](OC(C)=O)C[C@H]2C[C@]3(C)CCC(C)(C)[C@@H]3[C@@]12OC(C)=O,inactive
8,C=C1[C@H]2[C@@H](C[C@@H]1O)C[C@]1(C)CC[C@](C)(CO)[C@H]21,inactive
9,C=C1[C@H]2[C@@H](C[C@@H]1OC(C)=O)C[C@]1(C)CCC(C)(C)[C@H]21,inactive
